Laboratory results published in article PMC8178754 (The Journal of Cell Biology, 2021).
One block for each molecule: values may come before it.

Experiments:
[1] = system: cells lacking both Ulp2–kinetochore interactions (KIM-Ctf3 and SIM-SUMO); assay: Growth under chemical stress, cells lacking both Ulp2–kinetochore interactions; format: cell-based, yeast; settings: KIM-Ctf3 and SIM-SUMO interactions both absent
Summary of the method: (§1)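 Strains were built by lithium acetate integration of PCR products and verified by sequencing or PCR. Cells were grown in YPD to OD600 ~1 and diluted to OD600 0.2. 10-fold serial dilutions in sterile water, 5 µl each, were spotted on YPD or YPD with hydroxyurea at indicated concentrations. Plates were incubated 2 or 3 d at 30°C, then imaged.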

[2] = system: ctf3-2A ulp2–SIM-3A double mutant cells; assay: Spot assay, growth of mutant strains under chemical stress; format: cell-based, yeast; settings: 10-fold serial dilutions, 30°C, 2 or 3 d
Summary of the method: as §1

ctf3-2A cells = assay: as above; format: cell-based, yeast; settings: 10-fold serial dilutions, 30°C, 2 or 3 d; effects modest
Summary of the method: as §1

[3] = system: ulp2–KIM-3A and ctf3-2A cells; assay: as above; format: cell-based, yeast; settings: YPD + hydroxyurea; 10-fold dilution series
Summary of the method: as §1

[4] = molecular target: T1, Ctf3 complex (Ctf3, Mcm16, Mcm22) (yeast, UniProt Q12748;Q12262;P47167); assay: fluorescence polarisation
T1 sequence (Q12748 whole entry, chain 1 of 3): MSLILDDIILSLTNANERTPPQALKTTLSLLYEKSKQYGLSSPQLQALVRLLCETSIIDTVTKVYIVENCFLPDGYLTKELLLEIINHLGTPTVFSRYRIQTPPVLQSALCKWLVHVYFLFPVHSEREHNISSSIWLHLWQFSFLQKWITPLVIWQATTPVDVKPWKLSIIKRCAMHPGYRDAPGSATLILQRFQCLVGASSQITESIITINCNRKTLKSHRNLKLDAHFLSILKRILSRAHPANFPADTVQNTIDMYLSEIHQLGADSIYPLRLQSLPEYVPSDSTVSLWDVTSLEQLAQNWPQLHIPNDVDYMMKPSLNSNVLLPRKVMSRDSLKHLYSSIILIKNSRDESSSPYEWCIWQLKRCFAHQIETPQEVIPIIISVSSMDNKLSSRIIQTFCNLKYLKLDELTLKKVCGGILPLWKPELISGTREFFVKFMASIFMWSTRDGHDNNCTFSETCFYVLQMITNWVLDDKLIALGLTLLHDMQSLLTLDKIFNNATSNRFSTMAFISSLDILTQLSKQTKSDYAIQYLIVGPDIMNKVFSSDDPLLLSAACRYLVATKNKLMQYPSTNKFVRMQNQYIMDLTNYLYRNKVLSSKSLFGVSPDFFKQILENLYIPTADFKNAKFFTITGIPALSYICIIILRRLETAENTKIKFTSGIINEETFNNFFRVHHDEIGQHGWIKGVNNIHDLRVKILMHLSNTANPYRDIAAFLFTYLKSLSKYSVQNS
T1 sequence (Q12262 whole entry, chain 2 of 3): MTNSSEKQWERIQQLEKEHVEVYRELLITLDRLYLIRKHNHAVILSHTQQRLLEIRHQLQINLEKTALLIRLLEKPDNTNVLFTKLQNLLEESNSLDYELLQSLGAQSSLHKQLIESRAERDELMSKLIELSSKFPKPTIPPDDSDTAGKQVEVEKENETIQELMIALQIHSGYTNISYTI
T1 sequence (P47167 whole entry, chain 3 of 3): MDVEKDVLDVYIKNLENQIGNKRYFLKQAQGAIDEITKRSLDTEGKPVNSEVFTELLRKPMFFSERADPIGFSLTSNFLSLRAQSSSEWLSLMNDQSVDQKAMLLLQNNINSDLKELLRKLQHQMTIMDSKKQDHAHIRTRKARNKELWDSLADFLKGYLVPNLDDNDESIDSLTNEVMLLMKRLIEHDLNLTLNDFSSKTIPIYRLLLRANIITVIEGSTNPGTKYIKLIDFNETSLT

[5] = molecular target: T1, Ctf3 complex (Ctf3, Mcm16, Mcm22); assay: pull-down
[6] = system: Ctf3-2A (Ctf3–R594A,K596A); assay: GST pulldown with Ctf3-2A; format: binding, yeast; settings: Fig. S2 A, 20 mM Tris, pH 8.5, 150 mM NaCl
Ctf3 = assay: GST-Ulp2-KIM pulldown from yeast cell extracts, Ctf3; format: binding; settings: immobilized GST-Ulp2-KIM as bait; anti–Protein A blot

Kd [4]: ~900 nM
Molecule: DDSDVNLIGSS (FITC-AHA on the N-terminus (FITC-AHA-DDSDVNLIGSS)) [FITC-Ulp2-KIM peptide (Ulp2-927-937)]

binding result [5]: binds
Molecule: DDSDVNLIGSS [GST-Ulp2-927-937]

binding result [5]: binds
Molecule: ADSDVNLIGSS [GST-Ulp2-KIM 1DA-1 (Ulp2-D927A)]

binding result [5]: binds
Molecule: DDSDVALIGSS [GST-Ulp2-927-937 N932A]

The next lines start with the molecule.

Molecule: CCCCNC(=O)n1c(NC(=O)OC)nc2ccccc21 [benomyl]
viability/sensitivity of cells lacking both Ulp2–kinetochore interactions [1]: Compromised viability | sensitivity of ctf3-2A ulp2–SIM-3A double mutant cells [2]: pronounced | sensitivity of ctf3-2A cells (ctf3-2A cells): sensitizes cells to hydroxyurea and benomyl

Molecule: NC(=O)NO [hydroxyurea]
sensitivity of ulp2–KIM-3A and ctf3-2A cells [3]: elevated sensitivity | viability/sensitivity of cells lacking both Ulp2–kinetochore interactions [1]: much more sensitive | sensitivity of ctf3-2A ulp2–SIM-3A double mutant cells [2]: pronounced | sensitivity of ctf3-2A cells (ctf3-2A cells): sensitizes cells to hydroxyurea

B1: GST-Ulp2-KIM: GST fusion of the Ulp2 kinetochore interaction motif (KIM) (protein)
chain: MSARKRKFNSLKPLDTLNSSRASSPRSSASLPPKRYNTFRKDPKIVDHLNNASTKDFLPVLSMNSESKRQIELSDNDVDNNDEGEGVNSGCSDQDFEPLQSSPLKRHSSLKSTSNGLLFQMSNNLGNGSPEPAVASTSPNGSIISTKLNLNGQFSCVDSKTLRIYRHKAPCIMTFVSDHNHPKFSLYFQQSVIYNSQVNLLDDVELIILDKKNSFMAIILKDLKKVKMILDVNNSSININTNILIWSTASSASNKKIKSIKRFLLMSYSSSIKVEILDHKEQILERLKHLIHPISSSSPSLNMERAINSTKNAFDSLRLKKTKLSTNDDESPQIHTHFLSNKPHGLQSLTKRTRIASLGKKEHSISVPKSNISPSDFYNTNGTETLQSHAVSQLRRSNRFKDVSDPANSNSNSEFDDATTEFETPELFKPSLCYKFNDGSSYTITNQDFKCLFNKDWVNDSILDFFTKFYIESSIEKSIIKREQVHLMSSFFYTKLISNPADYYSNVKKWVNNTDLFSKKYVVIPINISYHWFSCIITNLDAILDFHQNKDKNDAINSDEISINNPLVNILTFDSLRQTHSREIDPIKEFLISYALDKYSIQLDKTQIKMKTCPVPQQPNMSDCGVHVILNIRKFFENPVETIDVWKNSKIKSKHFTAKMINKYFDKNERNSARKNLRHTLKLLQLNYISYLKKENLYEEVMQMEEKKSTNINNNENYDDDDEEIQIIENIDQSSKDNNAQLTSEPPCSRSSSISTTEREPTELHNSVVRQPTGEIITDNEDPVRAASPETASVSPPIRHNILKSSSPFISESANETEQEEFTSPYFGRPSLKTRAKQFEGVSSPIKNDQALSSTHDIMMPSPKPKRIYPSKKIPQLSSHVQSLSTDSMERQSSPNNTNIVISDTEQDSRLGVNSESKNTSGIVNRDDSDVNLIGSSLPNVAEKNHDNTQESNGNNDSLGKILQNVDKELNEKLVDIDDVAFSSPTRGIPRTSATSKGSNAQLLSNYGDENNQSQDSVWDEGRDNPILLEDEDP
Ulp2–KIM interaction with Ctf3-2A in pulldown [6]: Ctf3-2A does not support the Ulp2–KIM interaction

B2: Ulp2: nuclear enzyme that removes SUMO chains from modified substrates; in pulldown represented by GST-Ulp2-KIM bait (protein, UniProt P40537 1-1034, looked up)
Ubiquitin-like-specific …: B1 chain
pulldown of Ctf3 from yeast cell extract (Ctf3): Ctf3, but not Ctf3-2A, binds Ulp2
